The record followed here is ChEMBL document CHEMBL1153789, “The methoxylated flavones eupatorin and cirsiliol induce CYP1 enzyme expression in MCF7 cells” (J Nat Prod, 2009).

Activity calls are given as the source filed them. The rule behind the calls is not given here.

Holding throughout (assay type): functional, cell-based
Assay [1] has as its system MCF7. Put plainly: Induction of CYP1B1 expression in human MCF7 cells at 10 nM after 24 hrs by 7-ethoxyresorufin-O-deethelase assay. In short, it runs like this:
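MCF7 cells were exposed for 24 h to 0.31, 0.625, 1.25 or 2.5 µM flavone, with 10 nM TCDD as positive control and 0.1% DMSO as negative control. CYP1 activity was read by 7-ethoxyresorufin-O-deethylation (EROD), which is mainly CYP1A1-selective, though CYP1B1 may contribute. The time course used 2.5 µM. Three replicates.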

In assay [2] the test system is MCF7. Put plainly: Antiproliferative activity in human MCF7 cells at 1.5 uM after 96 hrs by MTT assay. (Tetrazolium assays rely on reduction of a dye to a coloured formazan, in cell work by metabolically active cells.)
Assay [3] has as its system MCF7. Put plainly: Induction of CYP1A1 expression in human MCF7 cells at 0.5 uM to 10 uM after 24 hrs by RT PCR and DNA electrophoresis.
Assay [4] deals with MCF7. Put plainly: Induction of CYP1A1 expression in human MCF7 cells at 2.5 uM after 24 hrs by RT PCR. In short, it runs like this: (§1)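 MCF7 cells treated 24 h (0, 1.25, 2.5, 5 µM; 10 nM TCDD reference); RT-PCR for CYP1A1, CYP1B1 and β-actin, primers per Döhr et al.; band intensities normalized to β-actin, semiquantitative; gels representative of three individual experiments.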

Assay [5] deals with MCF7. Put plainly: Induction of CYP1B1 expression in human MCF7 cells at 1.25 uM after 24 hrs by RT PCR. An outline of the steps:
as §1

For assay [6], the system named is MCF7. Put plainly: Induction of CYP1A1 expression in human MCF7 cells at 5 uM after 24 hrs by RT PCR. An outline of the steps: as §1
The test system of assay [7] is MCF7. Briefly: Induction of CYP1B1 expression in human MCF7 cells at 5 uM after 24 hrs by RT PCR. In short, it runs like this:
as §1

Assay [8] deals with MCF7. Briefly: Antiproliferative activity in human MCF7 cells after 96 hrs by MTT assay. Conditions: MCF7, 96 h.
Assay [9] has as its system MCF7. Put plainly: Antiproliferative activity in human MCF7 cells after 96 hrs by MTT assay in presence of acacetin.
The test system of assay [10] is MCF7. Put plainly: Induction of CYP1A1 expression in human MCF7 cells after 24 hrs by 7-ethoxyresorufin-O-deethelase assay. An outline of the steps: (§2)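 EROD (7-ethoxyresorufin-O-deethylase) activity in MCF7 cells after 24 h exposure to 0.31, 0.625, 1.25, 2.5 µM flavone; 10 nM TCDD positive control, 0.1% DMSO negative control; three replicates. Read-out reflects mainly CYP1A1, with possible CYP1B1 contribution.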

Assay [11] has as its system MCF7. Briefly: Induction of CYP1B1 expression in human MCF7 cells after 24 hrs by 7-ethoxyresorufin-O-deethelase assay. An outline of the steps: as §2

Regarding `Clc1cc2c(cc1Cl)Oc1cc(Cl)c(Cl)cc1O2`, the result in the assay on MCF7 [1] was Active.

Turning to `COc1ccc(-c2cc(=O)c3c(O)cc(O)cc3o2)cc1`, the outcome in the assay with MCF7 [2] was inactive.

Regarding `O=c1c(O)c(-c2ccc(O)c(O)c2)oc2cc(O)cc(O)c12`, the result in the assay with MCF7 [3] was Active.

With `O=c1c(O)c(-c2ccc(O)cc2)oc2cc(O)cc(O)c12`, the outcome with MCF7 [3] was inactive.

A word on the IC25: it is the concentration at which the effect reaches the 25% level. Broadly, the IC50 is the midpoint of a concentration-inhibition curve. On to `COc1cc2oc(-c3ccc(O)c(O)c3)cc(=O)c2c(O)c1OC` [CIRSILIOL], for which the result in the assay on MCF7 [4], in the assay on MCF7 [5] and in the assay on MCF7 [7] was Active. Also, the result in the assay with MCF7 [6] was inactive. The IC25 in the assay on MCF7 [8] was 0.5 µM; in the assay with MCF7 [9] (MCF7, 96 h) it was 5 µM. Moreover, the IC50 with MCF7 [8] is 8 µM; with MCF7 [9] (MCF7, 96 h), 15 µM.

For the molecule `COc1ccc(-c2cc(=O)c3c(O)c(OC)c(OC)cc3o2)cc1O` [EUPATORIN], the Activity result in the assay on MCF7 [10] and with MCF7 [11] was “Dose-dependent effect” throughout. Moreover, the outcome in the assay on MCF7 [6] and in the assay with MCF7 [7] was Active. In the assay with MCF7 [8], this molecule came in with an IC50 of 7 µM. Also, the outcome with MCF7 [9] was inactive.
